Source: PubChem BioAssay
SIRT5 block: SIRT5 desuccinylase inhibitors, primary screen, biochemical, fluorescence imaging, single point, set 5. NAD-dependent protein deacylase sirtuin-5, mitochondrial (Homo sapiens), Q9NXA8. Purified SirT5, succinyl-peptide AMC, trypsin-coupled fluorescence. inhibition, % at 15 µM. actives 1.1% (n = 330,000). AID 652115, 2013; in the data active = inhibition above about 15%
Ecoli rRNA inh: reduced GFP signal of wild-type E. coli, primary screen, bacterial rRNA inhibitor project, GFP/RFP fluorescence, OD600, single point. E. coli WT GFP vs humanized-ribosome RFP mutants, 24 h; hits give low values; DMSO median 0, no signal -100. actives 1.6% (n = 350,000). GFP signal change (wild-type ribosome), % (no concentration beside the values);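 active = significant combined selectivity score with lowered wild-type GFP, culture density cut under 30%, mutant RFP and density less affected; inactive = any of these conditions unmet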
S100A4 inh HTS: inhibitors of S100A4-myosin IIA peptide binding, primary screen, biochemical, fluorescence polarization, TAMRA-MyoIIA peptide; inhibition, % at 10.7 µM; actives 0.14% (n = 360,000); AID 652163, 2013;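 active = mean inhibition of at least 70% across replicates, with every replicate also reaching that level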
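System – human S100A4 monomer protein, biochemical binding assay · Buffer or medium – Calcium-containing HEPES buffer, pH 7.2 · Timing – 5 min between mix addition and reading · Also added – TAMRA-labelled myosin IIA heavy-chain peptide probe, 5 nM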
ERAP1 HTS inh: human ERAP1 aminopeptidase inhibitors, primary screen, biochemical, single point, plate reader. recombinant ERAP1, Leu-AMC fluorescence, 60 min. inhibition, % at 10.7 µM. actives 0.15% (n = 340,000). AID 652197, 2013;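 active = mean replicate inhibition of at least 30%, or all replicates individually reaching that 30% level; inactive = mean below 30% and not every replicate reaching it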;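 also: 0% = neutral control wells and 100% = L-leucinethiol positive control wells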
F508del corr: F508del CFTR correction, initial screen, CFBE line, single point | CFBE cells, YFP halide quenching; stimulated with forskolin plus potentiator P3; % fluorescence drop versus neutral controls | activity (quench increase), % at 7.58 µM | actives 0.36% (n = 350,000);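 active = mean added fluorescence quench of at least 8% versus neutral control, with both replicates also reaching 8%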;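 also: cells transiently co-express mutant CFTR-F508del with the halide-sensitive YFP; corrector assay measuring rescue of mutant channel to the surface after 24 h compound exposure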
Active calls of the source: *; x = no result shown; ! = not active in a repeat. Only some compounds are listed: those with a hit (about 3.1% of all), similar ones and a draw of the others.

SMILES	SIRT5 block	Ecoli rRNA inh	S100A4 inh HTS	ERAP1 HTS inh	F508del corr
C[C@@H]1CN([C@H](C)CO)C(=O)c2cc(NC(=O)Nc3ccc(F)cc3)ccc2O[C@@H](C)CCCCO[C@@H]1CN(C)Cc1ccncc1	x	1	x	x	0
COc1ccc2ccccc2c1/C=N/NC(=O)c1nnn(-c2nonc2N)c1C(C)C	28*	0	0	-3	-3
COc1ccc([Si](C)(C)[C@@H]2[C@@H](CCO)O[C@]3(C(=O)N4c5c(cc(OC)cc53)C(C)=CC4(C)C)[C@H]2C)cc1	15*	x	7	-2	-10
C[C@H]1CN([C@@H](C)CO)C(=O)c2cccc(NC(=O)Nc3ccc4c(c3)OCO4)c2O[C@@H]1CN(C)C(=O)Nc1ccccc1	x	0	x	x	1
Cc1ccc(S(=O)(=O)Nc2ccc3c(c2)CC(=O)N([C@H](C)CO)C[C@@H](C)[C@@H](CN(C)CC2CCCCC2)O3)cc1	11	x	3	1	0
CN(C)C(=O)[C@H]1[C@H](CO)[C@H]2Cn3c(ccc(-c4ccccc4F)c3=O)[C@@H]1N2C(=O)c1cccnc1	-5	4	9	1	-1
COc1ccc(NC(=O)[C@H](C)NC(N)=O)cc1S(=O)(=O)Nc1cc(C)ccc1Br	16*	2	3	3	0
COCC(=O)Nc1ccc2c(c1)C(=O)N(C)C[C@H](OC)[C@@H](C)CN(Cc1cncnc1)[C@@H](C)CO2	1	0	-4	0	2
c1ccc(Nc2ccc(NCCc3c[nH]c4ccccc34)cc2)cc1	0	-24*	-29	3	3
COC(=O)c1c(-c2ccc(C)cc2)csc1NC(=O)c1c(-c2ccccc2)noc1C	-7	17	12	2	8.5*
CS(=O)(=O)N1c2ccccc2[C@]2([C@@]34C[C@H]5C(=O)N[C@@H](Cc6ccccc6)C(=O)N5[C@@H]3N(S(C)(=O)=O)c3ccccc34)C[C@H]3C(=O)N[C@@H](Cc4ccccc4)C(=O)N3[C@H]12	33*	6	0	0	0
COc1ccc(/C=C/C(=O)NCCc2nc3ccccc3[nH]2)cc1	-2	-26*	-1	-1	-3
COC(=O)C[C@@H]1CC[C@@H]2[C@H](COc3ccc(NC(=O)c4cc(C)on4)cc3C(=O)N2C)O1	-2	-3	-6	0	14*
COc1cccc(-c2ccc3c(c2)O[C@H](CN(C)C(=O)c2ccccc2F)[C@H](C)CN([C@H](C)CO)S3(=O)=O)c1	37*!	-3	-5	2	2
CO[C@@H]1CN(C)C(=O)c2ccc(NC(=O)NC(C)C)cc2OC[C@@H](C)N(CCC(F)(F)F)C[C@@H]1C	7	-5	-11	0	2
COC(=O)C[C@@H]1CC[C@H]2[C@H](COc3ccc(NS(=O)(=O)c4ccc(C)cc4)cc3C(=O)N2C)O1	0	-2	101*	1	5
CCOC(=O)c1sc(=S)n(-c2ccc(OC)cc2)c1N	5	-5	-10	x	0
O=C(N/N=C/c1ccc(OC2CSC2)cc1)c1ccc(CN2CCOCC2)cc1	28*	5	0	0	-1
COc1ccc(NC(=O)N(C)C[C@@H]2OCc3ccccc3-c3c(n(C)c4ccccc34)C(=O)N([C@@H](C)CO)C[C@@H]2C)cc1	21*	2	-3	0	-2
NCC[C@H]1CC[C@H](NS(=O)(=O)Cc2ccccc2)[C@@H](CO)O1	1	0	7	-2	0
COc1cccc(NC(=O)N(C)C[C@@H]2OCc3cn(nn3)CCCC(=O)N([C@H](C)CO)C[C@H]2C)c1	23*!	5	2	-1	1
O=S(=O)(NN1CCOCC1)c1cc(Cl)cc(Cl)c1O	-4	3	-5	37*	-3
C[C@@H]1CN([C@H](C)CO)C(=O)CCCn2cc(nn2)CO[C@@H]1CN(C)Cc1ccc2c(c1)OCCO2	-5	0	2	-1	-2
O=C(C[C@H]1CC[C@H]2[C@@H](COC[C@@H](O)CN2S(=O)(=O)c2cccc(Cl)c2)O1)Nc1ccc(-c2ccccc2)cc1	19*	5	2	2	6
C[C@@H]1CN([C@@H](C)CO)C(=O)c2cc(NC(=O)Cc3ccccc3)ccc2O[C@@H]1CN(C)Cc1ccc(Cl)c(Cl)c1	8	-6	2	2	0
SMILES	SIRT5 block	Ecoli rRNA inh	S100A4 inh HTS	ERAP1 HTS inh	F508del corr
CC(C)NC(=O)N[C@@H]1C=C[C@H](CC(=O)O)O[C@@H]1CO	0	1	16	3	0
COC(=O)C1CCN(Cc2ccc(OCCCN3CCN(c4ccc([N+](=O)[O-])cc4)CC3)cc2)CC1	16*	-12	-5	5	1
CS(=O)(=O)N(CCC#N)Cc1ccco1	16*	23	-5	0	1
CC[C@H]1CN2CCc3cc(OC)c(OC)cc3C2C[C@@H]1C[C@H]1NCCc2cc(OC)c(OC)cc21 (stereo not given in full)	-3	-11	2	-10	-10
C[C@@H]1CN([C@@H](C)CO)S(=O)(=O)c2ccc(C#Cc3ccccn3)cc2O[C@H]1CN(C)Cc1cccc(F)c1	-2	-5	13	1	2
CC1CCCN(C(=O)c2ccc3c(=O)n(C4CCCC4)c(=S)[nH]c3c2)C1 (stereo not given)	0	15	-3	6	-1
CO[C@H]1CN(C)C(=O)c2cc(NC(=O)C3CC3)ccc2OC[C@H](C)N(C(=O)Cc2ccccn2)C[C@H]1C	x	3	x	x	-1
CC(Sc1nc(-c2ccc(F)cc2)cs1)C(=O)N1c2ccccc2CC1C (stereo not given)	26*	-15	1	0	3
Cc1onc(-c2c(F)cccc2Cl)c1-c1nnc(-c2cccc3ccccc23)o1	-8	10	-2	3	2
O=C(COc1ccccc1Br)c1ccc2c(c1)OCO2	-2	-3	3	-1	-3
COc1ccccc1/C=C1/SC(=S)N(C(C)C(=O)NC2C=CS(=O)(=O)C2)C1=O (stereo not given)	2	-11	-16	-3	0
CC(C)CC#Cc1ccc2c(c1)O[C@@H](CN(C)S(C)(=O)=O)[C@@H](C)CN([C@@H](C)CO)S2(=O)=O	0	2	3	-1	x
CO[C@@H]1CN(C)C(=O)c2cc(NC(C)=O)ccc2OC[C@@H](C)N(Cc2ccncc2)C[C@H]1C	-1	-1	-7	2	1
O=C(N/N=C/C(Br)=C/c1ccccc1)C(O)c1ccccc1 (stereo not given)	0	-27*	3	4	0
O=C(Nc1cccc(-c2nc3ccccc3c(=O)o2)c1)c1ccccc1	-5	-20*	-16	-11	-1
CC(=O)Nc1ccc(NC(=O)c2ccc(C)c(S(=O)(=O)Nc3cccc(C)c3)c2)cc1	-2	-27*	2	1	-2
CC(=O)CCc1oc2ccc(C)cc2c1Cc1ccccc1	-5	-25	-10	1	0
